A selection: hits, their analogues and other compounds. The true share with any hit is near 3.5%.
RGS4 pot: RGS4 potentiation or activation; HEK293 M3R/inducible RGS4, carbachol calcium flux Fluo4; active compounds read low; actives 0.92% (n = 310,000); AID 463111; B-score at 10 µM;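 active = B-score of the integrated calcium signal more than 4 SD below the library mean, with starting fluorescence not abnormally high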;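 note: negative B-score means reduced calcium response which marks RGS4 activation or potentiation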
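Assay system: HEK293 FlpIn-TREx cells, stable M3R, doxycycline-inducible RGS4 / Probe or stimulus: carbachol, ECmax concentration / Times: overnight RGS4 induction, 30 min dye load 37 °C, 20 min compound RT / Signal: kinetic calcium fluorescence imaging with Fluo4-AM dye, 2 µM / Measure: Agonist-evoked peak-minus-minimum fluorescence over baseline, integrated ratio, B score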
MrgX1 antagonist: blocks BAM8-22 activation of human MrgX1 receptor. Q96LB2. MRGX1-HEK293 calcium flux, Fluo-4, BAM8-22 antagonism; active compounds read low. B-score at 10 µM. actives 1.3% (n = 310,000);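 active = calcium-response B-score plate-corrected more than 3 library SD below zero, starting fluorescence within 5 deviations, no agonist response on first addition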;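 note: peak minus trough fluorescence over baseline after final BAM8-22 challenge near maximal dose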
Target sequence (Q96LB2 whole entry, looked up): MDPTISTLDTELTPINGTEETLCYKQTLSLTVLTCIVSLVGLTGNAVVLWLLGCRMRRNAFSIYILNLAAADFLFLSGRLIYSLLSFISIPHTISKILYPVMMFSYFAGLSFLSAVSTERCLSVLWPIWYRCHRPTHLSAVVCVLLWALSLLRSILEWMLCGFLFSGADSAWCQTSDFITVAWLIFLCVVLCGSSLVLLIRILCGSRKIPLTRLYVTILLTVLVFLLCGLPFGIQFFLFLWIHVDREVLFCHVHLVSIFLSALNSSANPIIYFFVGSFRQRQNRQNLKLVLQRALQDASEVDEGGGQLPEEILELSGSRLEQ
MrgX1 PAM: human MrgX1 positive allosteric modulation, primary screen; Q96LB2; MrgX1-HEK293, Fluo-4 calcium flux, FDSS; active compounds read high; B-score at 10 µM; actives 0.63% (n = 310,000);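 active = plate-corrected calcium response at least 3 library SD above typical, normal starting fluorescence, not activating the receptor alone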;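 note: compound read alongside a low EC10 to EC30 dose of BAM8-22 agonist; peak minus trough fluorescence over baseline measured at the second addition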
MrgX1 ag: agonists of human MrgX1 receptor | MrgX1-HEK293 cells, Fluo-4 calcium fluorescence, agonist mode; active compounds read high | B-score at 10 µM | actives 0.44% (n = 310,000) | AID 588627;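 active = calcium response B-score plate-corrected fluorescence ratio at least 3 library SD, with starting fluorescence B-score inside 5 SD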
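Assay system: MrgX1-expressing HEK293 cells / Amount: fifteen thousand cells per well / Doses: test compound in the initial addition of three / Timing: cells plated overnight, dye loaded 0.5 h 37 °C, 0.5 h room temperature / Technique: kinetic calcium dye fluorescence, Fluo-4 NW / Control set: positive and negative controls per plate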
RGS4 block: inhibitors of human RGS4; P49798; HEK293 M3R/RGS4 inducible, Fluo-4 calcium flux; active compounds read high; triggered by carbachol at its EC20; B-score at 10 µM; actives 0.45% (n = 310,000); AID 463165;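 active = B-score, a plate-corrected calcium signal, over three deviations above library mean, with baseline fluorescence within five deviations of library mean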;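 note: RGS4 expression induced by doxycycline in cells with stable M3 receptor; B-score is computed from the integrated fluorescence ratio over baseline after carbachol; higher B-score means a larger calcium signal and so more RGS4 inhibition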
Target sequence (P49798 whole entry, looked up): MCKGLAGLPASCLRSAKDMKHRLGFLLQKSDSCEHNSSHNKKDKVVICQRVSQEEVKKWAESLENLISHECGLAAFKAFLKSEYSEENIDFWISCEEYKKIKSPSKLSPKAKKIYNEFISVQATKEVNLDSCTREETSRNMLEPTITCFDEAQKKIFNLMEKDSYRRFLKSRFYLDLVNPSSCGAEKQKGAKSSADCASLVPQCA
RGS4 block valid: RGS4 inhibitor validation | AID 492999 | calcium response, % at 10 µM | actives 65% (n = 1,700) | shares compounds with RGS4 block | HEK293 M3R/RGS4, carbachol calcium Fluo-4 fluorescence; carbachol added at its EC20; 0 = buffer wells, 100 = carbachol control;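 active = duplicate-averaged calcium response above the buffer-only control mean plus 5 SD of those controls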;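 note: integrated fluorescence ratio F max minus min over baseline F0; higher response in RGS4-induced cells means RGS4 inhibition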
RGS4 uninduced: non-induced cell nonspecific activity of RGS4 inhibitors; shares compounds with RGS4 block; HEK293 M3R non-induced, carbachol calcium Fluo-4; submaximal (EC20) carbachol stimulus; buffer wells 0%, carbachol control wells 100%; activity (percent), % at 10 µM; actives 20% (n = 1,900); call rule not given here;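 note: RGS4 induction absent so cells express M3R without RGS4; higher means more calcium signal and flags a non-specific hit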
RGS4 inh ctr2: second counter-screen for RGS4 inhibitors: non-induced cells without carbachol. shares compounds with RGS4 block. HEK293 M3R/RGS4 non-induced, Fluo-4 calcium, no carbachol; normalised: buffer wells 0%, carbachol wells 100%. calcium response (agonist-mode artifact), % at 10 µM. actives 22% (n = 1,900). AID 493001;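 active = duplicate-averaged calcium rise in uninduced cells above buffer wells' mean plus 5 SD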
* marks the source's active call; other numbers are inactive results; i = inactive; · = no result given.

SMILES	RGS4 pot	MrgX1 antagonist	MrgX1 PAM	MrgX1 ag	RGS4 block	RGS4 block valid	RGS4 uninduced	RGS4 inh ctr2
O=C(O)c1ccc(Cn2cc(/C=C\[N+](=O)[O-])c3ccccc32)o1	i	i	i	i	i	i	i	i
CCCn1c(C(C)Nc2nc(-c3ccc(C)cc3)cs2)nc2ccccc21 (configuration not stated)	i	i	i	i	i	·	·	·
O=C(NCC1CCCO1)C1CCN(C2CCN(C3CCCCCC3)CC2)CC1 (configuration not stated)	i	i	i	i	i	·	·	·
OC(COc1ccccc1)CN(Cc1ccccc1)CC(O)COc1ccccc1 (configuration not stated)	·	i	i	i	·	·	·	·
COc1ccc(CNC(=O)C/C(C)=N/NC(=O)COc2ccccc2)cc1	i	i	i	i	i	·	·	·
CCCn1c(C(C)Nc2nc(-c3cccc(Br)c3)cs2)nc2ccccc21 (configuration not stated)	i	i	i	i	i	·	i	i
O=C(Nc1ccc(Cl)cc1)c1ccc2c(=O)n3c(nc2c1)CCCCC3	i	i	i	i	i	·	·	·
OCc1ccc(-c2nn(Cc3ccccc3)c3ccccc23)o1	i	i	i	i	5.1*	6.0%*	i	i
CCn1c2ccccc2c2cc(NC(=O)CSc3nnc(-c4ccc(OC)c(OC)c4)n3N)ccc21	i	i	i	i	i	i	i	i
CC(C)Cc1nnc(NC(=O)c2cc(-c3ccncc3)nc3ccccc23)s1	i	i	i	i	i	·	i	i
O=C(Nc1ccncc1)c1ccc2ncsc2c1	i	i	i	i	i	·	·	·
COc1ccc(N2CCN(S(=O)(=O)CCNC(=O)/C=C/c3ccccc3)CC2)cc1	i	i	i	i	i	·	·	·
Cc1cccc(S(=O)Cc2ccc(C(=O)N3CCN(C(=O)c4ccco4)CC3)o2)c1 (configuration not stated)	i	i	i	i	i	·	·	·
CCOC(=O)[C@@H]1[C@H]2COc3ccccc3[C@@H]2N2C(=O)N(c3cccc(Cl)c3)C(=O)[C@]12C	i	i	i	i	i	i	i	i
COC(=O)c1cc(=O)n(CCc2ccc(OC)cc2)c(=Nc2ccc(F)c(Cl)c2)s1	i	i	i	i	i	i	i	19%*
O=C(CCC1CCCC1)N[C@@H](Cc1ccc(O)cc1)C(=O)O	i	i	i	i	i	·	·	·
CC(NC(=O)c1ccccc1)C(=O)N/N=C/c1ccccc1 (configuration not stated)	i	i	i	i	i	·	·	·
N/C(=N\OC(=O)C1CCCCC1)c1ccc(Br)cc1	i	i	i	i	i	·	·	·
CN(Cc1ccc(C#CCCO)cc1)CC1CCCN(CCc2ccc(Cl)cc2)C1 (configuration not stated)	i	i	i	i	i	·	·	·
Cn1c(=O)n(CCO)c(=O)c2c1nc(Br)n2Cc1ccccc1	i	i	i	i	i	·	·	·
Cc1ccc(NC(=S)N/N=C/c2c(C)[nH]c3ccccc23)cc1	i	i	i	i	4.9*	6.5%*	i	12%*
S=c1[nH]nc(-c2ccncc2)n1/N=C/c1cn(-c2ccccc2)nc1-c1ccccc1	i	i	i	i	7.8*	12%*	41%*	i
COc1ccc(NC(=O)C(=O)Nc2cccc3cccnc23)cc1OC	i	i	i	i	i	·	·	·
CCCC(=O)OCCNc1cc(Sc2nccn2C)c2nonc2c1[N+](=O)[O-]	i	i	i	i	13*	59%*	i	i
O=Nc1c(O)n(Cc2ccc(Cl)cc2Cl)c2ccccc12	i	i	i	i	6.6*	5.5%*	i	i
SMILES	RGS4 pot	MrgX1 antagonist	MrgX1 PAM	MrgX1 ag	RGS4 block	RGS4 block valid	RGS4 uninduced	RGS4 inh ctr2
O=C(Nc1cccc(Cl)c1)Nc1nnc(CC2=CCCCC2)s1	i	i	i	i	10*	5.5%*	i	i
CC1CCCCC1NC(=O)CNC(=O)c1ccco1 (configuration not stated)	i	i	i	i	i	·	·	·
O=C(O)/C=C/c1cnc2ccccc2c1	i	i	i	i	i	·	·	·
N=C1/C(=C/c2cccn2Cc2ccc(Cl)cc2)C(=O)N=C2SC=CN12	i	i	i	i	8.4*	5.0%*	i	i
CC(=O)Oc1cccc(N2C(=O)c3ccc(C(=O)Nc4c[nH]c(=O)[nH]c4=O)cc3C2=O)c1	i	i	i	i	i	·	·	·
COc1ccc(Nc2nc(-c3ccncc3)nc3ccccc23)cc1	i	i	i	i	i	·	·	·
CCOC(=O)CSc1nc2sc3c(c2c(=O)n1-c1ccc(OCC)cc1)CCN(C)C3	i	i	i	i	i	·	·	·
CC(=O)N(c1ccc(Cl)cc1)c1cn(C(C)=O)c2ccccc12	i	i	i	i	i	·	·	·
CCC(=O)N1CCc2cc(Br)cc(S(=O)(=O)N(C)c3ccc(OC)cc3OC)c21	i	i	i	i	i	·	·	·
Cc1ccc(-c2csc(NC(=O)c3ccco3)n2)cc1C	i	i	i	i	25*	56%*	34%*	i
O=C(COc1ccc([N+](=O)[O-])cc1)NCCC1=CCCCC1	i	i	i	i	5*	i	i	i
O=C(CC(Nc1ccc(F)cc1)C(=O)OCC(=O)c1cccs1)c1ccccc1 (configuration not stated)	i	i	i	i	6.2*	i	i	i
CCOC(=O)C1CCCN(CCC(=O)Nc2ccc(Br)c(C)c2)C1 (configuration not stated)	i	i	i	i	i	·	·	·
